From PubChem BioAssay
Hits are enriched below; roughly 4.5% of the tested compounds scored in any of these assays.
RGS4 block: RGS4 inhibitors, primary screen, cell-based, HEK293 M3R inducible RGS4, calcium flux | Regulator of G-protein signaling 4 (Homo sapiens), P49798 | Fluo-4 calcium flux; hits give high values; triggered by carbachol at its EC20 | B-score at 10 µM | 310,000 tested, 0.45% active | AID 463165, 2010;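 active = B-score, a plate-corrected calcium signal, over three deviations above library mean, with baseline fluorescence within five deviations of library mean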;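 note: RGS4 expression induced by doxycycline in cells with stable M3 receptor; B-score is computed from the integrated fluorescence ratio over baseline after carbachol; higher B-score means a larger calcium signal and so more RGS4 inhibition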
RGS4 act: RGS4 potentiators or activators, primary screen, cell-based, HEK293 M3R inducible RGS4, calcium flux; carbachol calcium flux Fluo4; hits give low values; B-score at 10 µM; 310,000 tested, 0.92% active;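 active = B-score of the integrated calcium signal more than 4 SD below the library mean, with starting fluorescence not abnormally high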;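 note: negative B-score means reduced calcium response which marks RGS4 activation or potentiation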
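Material: Inducible-RGS4 HEK293 cells carrying M3 receptor; also added: carbachol at ECmax as muscarinic agonist stimulus; incubation: compound preincubation 20 min at room temperature before agonist; signal: Fluo4-AM (2 µM) calcium-flux fluorescence, kinetic read; measure: integrated calcium ratio converted to B score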
MrgX1 agonist: agonists of human MrgX1 receptor, primary screen, HEK293 cells, Fluo-4 calcium flux. 310,000 tested, 0.44% active. B-score at 10 µM. Mas-related G-protein coupled receptor member X1 (Homo sapiens), Q96LB2. Fluo-4 calcium fluorescence, agonist mode; hits give high values;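 active = calcium response B-score plate-corrected fluorescence ratio at least 3 library SD, with starting fluorescence B-score inside 5 SD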
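Assay system: MrgX1-expressing HEK293 cells / Amount: fifteen thousand cells per well / Doses: test compound in the initial addition of three / Timing: cells plated overnight, dye loaded 0.5 h 37 °C, 0.5 h room temperature / Technique: kinetic calcium dye fluorescence, Fluo-4 NW / Control set: positive and negative controls per plate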
MrgX1 PAM: positive allosteric modulators of MrgX1, primary screen, HEK293 cells, Fluo-4 calcium flux | Mas-related G-protein coupled receptor member X1 (Homo sapiens), Q96LB2 | FDSS; hits give high values | B-score at 10 µM | 310,000 tested, 0.63% active | AID 588675, 2011;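 active = plate-corrected calcium response at least 3 library SD above typical, normal starting fluorescence, not activating the receptor alone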;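 note: compound read alongside a low EC10 to EC30 dose of BAM8-22 agonist; peak minus trough fluorescence over baseline measured at the second addition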
MrgX1 antagonist: antagonists of human MrgX1 receptor, primary screen, HEK293 cells, Fluo-4 calcium flux; AID 588676, 2011; B-score at 10 µM; 310,000 tested, 1.3% active; BAM8-22 antagonism; hits give low values;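 active = calcium-response B-score plate-corrected more than 3 library SD below zero, starting fluorescence within 5 deviations, no agonist response on first addition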;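 note: peak minus trough fluorescence over baseline after final BAM8-22 challenge near maximal dose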
PHOSPHO1 block: PubChem AID 1565 | Phosphoethanolamine/phosphocholine phosphatase (Homo sapiens), Q8TCT1 | inhibition, % at 13.3 µM | 290,000 tested, 1.1% active | recombinant PHOSPHO1, absorbance phosphatase assay; in the data active = inhibition above about 60%
Target sequence (Q8TCT1 whole entry, looked up): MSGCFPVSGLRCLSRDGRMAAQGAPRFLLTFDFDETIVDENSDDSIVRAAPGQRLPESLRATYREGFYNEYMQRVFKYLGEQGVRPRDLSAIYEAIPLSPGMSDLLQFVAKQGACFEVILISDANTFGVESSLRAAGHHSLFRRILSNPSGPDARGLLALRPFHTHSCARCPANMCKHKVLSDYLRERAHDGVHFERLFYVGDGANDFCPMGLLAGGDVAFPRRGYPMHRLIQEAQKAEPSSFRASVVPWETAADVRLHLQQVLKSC
Active calls of the source: *; i = inactive; . = no result shown.

SMILES | RGS4 block | RGS4 act | MrgX1 agonist | MrgX1 PAM | MrgX1 antagonist | PHOSPHO1 block
Cc1ccc(C2NC(=O)c3c(sc(C)c3C)N2)c(O)c1 (stereo not drawn) | i | i | i | i | i | 104.3*
CC(=O)C1C(c2ccc(C)cc2)c2c(noc2C)CC1(C)O (stereo not drawn) | i | i | i | i | i | 20.7
COc1ccc(Cl)cc1-c1n[nH]c(=S)n1C1CCCCC1 | i | i | i | i | i | 96.9*
Cc1ccc(S(=O)(=O)Oc2ccccc2/C=C2/SC(=O)NC2=O)cc1 | i | i | 26.9* | i | i | 28.8
CCOC(=O)N1CCC(NS(=O)(=O)c2cc(C(=O)OC)n(C)c2)CC1 | i | i | i | i | i | -0.5
COc1ccc(S(=O)(=O)N2CCCCC2)cc1NC(=O)c1ccc2ccccc2n1 | i | i | i | i | i | -24.5
CCC1CCCCN1CCCNC(=O)c1ccc2c(c1)N(Cc1ccc(F)cc1)C(=O)c1ccccc1S2=O (stereo not drawn) | i | -8.44* | i | i | i | -0.1
Cc1ccc(NC(=O)Cn2nnc(-c3ccccc3NC(=O)c3cccs3)n2)cc1 | i | i | i | i | i | -1.4
CC1CCC(C(C)C)C(OC(=O)Cn2c(-c3ccc(F)cc3)[n+](C)c3ccccc32)C1 (stereo not drawn) | . | . | i | i | -5.79* | 3.5
COC(=O)c1ccc(OC(=O)CN2C(=O)c3ccccc3C2=O)cc1 | i | i | i | i | i | 13.8
CCOC(=O)COn1c(-n2nc(C)cc2C)nc2ccccc2c1=O | i | i | i | i | i | 28.0
CNS(=O)(=O)c1ccc2c(c1)oc(=O)c1cc(S(=O)(=O)NC)ccc12 | i | i | i | i | i | -31.7
O=C(Nc1ccc(C(=O)N2CCCC2)cc1)Nc1ccc(Cl)cc1Cl | i | i | i | i | i | 3.6
COc1ccc(CCNC(=O)CC(c2ccccc2)c2cccc(C)c2O)cc1OC (stereo not drawn) | i | i | i | i | -5.86* | -10.2
CC1CC2(NC(=O)NC2=O)C(C)CN1C (stereo not drawn) | i | i | i | i | i | -29.1
CCOC(=O)CSc1nc(N)c(C#N)c(-c2ccc(OCC)cc2)c1C#N | i | i | i | i | i | 21.5
CCCCn1c(N)c(N(CCOC)C(=O)COc2ccc(Cl)cc2)c(=O)[nH]c1=O | i | i | i | i | i | 47.9
CC(=O)c1ccc(OCC(C)C)c(Cc2c(O)nc(N)[nH]c2=O)c1 | i | i | i | i | i | 0.1
COC(=O)c1ccc(/C=N/OCC(=O)NCc2ccc(F)cc2)cc1 | i | i | i | i | -5.36* | 16.2
CC(=O)c1ccc(NC(=O)C2C3C=CC(O3)C2C(=O)O)cc1 (stereo not drawn) | i | i | i | i | i | 4.7
CCCn1c(SCc2cc(=O)oc3ccc4ccccc4c23)n[nH]c1=O | i | i | i | i | i | 92.3*
COc1ccc(OC)c(C2CC(=O)N3CN(c4ccccc4)CSC3=C2C#N)c1 (stereo not drawn) | i | i | i | i | i | 83.3*
CCC1C(c2ccccc2)N(C)C(c2ccccc2)CC1(O)c1ccccc1 (stereo not drawn) | i | -7.66* | i | i | i | 32.8
CCC(=NCc1ccc(Cl)c(Cl)c1)c1nc(-c2ccco2)oc1O | i | -7.06* | i | i | i | 13.4
Cc1ccc(-c2nnc3sc(C4COc5ccccc5O4)nn23)cc1 (stereo not drawn) | . | . | i | i | i | 23.8
CCOC(=O)C(=CNNc1cccc(Cl)c1)C(=O)OCC | i | i | i | i | i | 74.5*
